According to ChEMBL document CHEMBL4152207, “Discovery of potent and selective BRD4 inhibitors capable of blocking TLR3-induced acute airway inflammation” (Eur J Med Chem, 2018):
The source made the active and inactive calls. The rule behind the calls is not given here.

Columns and labels:
[1] = Half life in rat at 10 mg/kg, iv; type: ADME, organism-based; conditions: in vivo
[2] = AUC (0 to t) in rat at 10 mg/kg, iv; type: ADME, organism-based; conditions: in vivo
[3] = tested on: Mus musculus; assay: Anti-inflammatory activity in poly(I:C)-induced airway inflammation C57BL/6 mouse model assessed as reduction in mKC expression in lung at 10 mg/kg, ip administered 1 day prior to poly(I:C) stimulation and redosed on day 2 followed by poly(I:C) stimulation; type: functional, organism-based
Procedure, shortened: (§1)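 Male C57BL/6J mice, 12 weeks old, were given 10 mg/kg i.p. one day before stimulation. The next day they got a second dose, immediately followed by intranasal poly(I:C) (300 μg in 50 μL PBS) or PBS alone. Compound was taken up in DMSO and diluted in 10% hydroxypropyl β-cyclodextrin in PBS. Mice were euthanized one day later and lung tissue was collected for cytokine expression.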

[4] = tested on: Mus musculus; assay: Anti-inflammatory activity in poly(I:C)-induced airway inflammation C57BL/6 mouse model assessed as reduction in mIL6 expression in lung at 10 mg/kg, ip administered 1 day prior to poly(I:C) stimulation and redosed on day 2 followed by poly(I:C) stimulation; type: functional, organism-based; procedure, shortened: as §1
[5] = tested on: Mus musculus; assay: Toxicity in mouse assessed as effect on body weight at 1 to 50 mg/kg, ip dosed daily for 1 month; type: organism-based; conditions: in vivo
[6] = tested on: Mus musculus; assay: Toxicity in mouse assessed as effect on WBC levels at 1 to 50 mg/kg, ip dosed daily for 1 month; type: organism-based; conditions: in vivo
[7] = tested on: Mus musculus; assay: Toxicity in mouse assessed as effect on platelet level at 1 to 50 mg/kg, ip dosed daily for 1 month; type: organism-based; conditions: in vivo
[8] = tested on: Mus musculus; assay: Hepatotoxicity in mouse assessed as effect on albumin level at 1 to 50 mg/kg, ip dosed daily for 1 month; type: toxicity, organism-based; conditions: in vivo
Procedure, shortened: (§2)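 Groups of n = 5 mice were dosed daily at 1-50 mg/kg for one month. Liver function markers (albumin, globulin, ALK, ALT) were measured alongside body weight, blood counts and renal markers.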

[9] = tested on: Mus musculus; assay: Hepatotoxicity in mouse assessed as effect on globulin level at 1 to 50 mg/kg, ip dosed daily for 1 month; type: toxicity, organism-based; conditions: in vivo; procedure, shortened: as §2
[10] = tested on: Mus musculus; assay: Hepatotoxicity in mouse assessed as effect on ALT level at 1 to 50 mg/kg, ip dosed daily for 1 month; type: toxicity, organism-based; conditions: in vivo; procedure, shortened: as §2
[11] = tested on: Mus musculus; assay: Hepatotoxicity in mouse assessed as effect on ALKP level at 1 to 50 mg/kg, ip dosed daily for 1 month; type: toxicity, organism-based; conditions: in vivo; procedure, shortened: as §2
[12] = target: Alpha-1A adrenergic receptor (Homo sapiens) (UniProt P35348); assay: Displacement of [3H]prazosin from human recombinant adrenergic alpha1A receptor at 10 uM after 120 mins by scintillation counting analysis relative to control
[13] = target: Alpha-2A adrenergic receptor (Homo sapiens) (UniProt P08913); assay: Binding affinity to adrenergic alpha2A receptor (unknown origin) at 10 uM by agonist radioligand assay relative to control
[14] = target: B2 bradykinin receptor (Homo sapiens) (UniProt P30411); assay: Displacement of [3H]bradykinin from human recombinant B2 receptor at 10 uM after 60 mins by scintillation counting analysis relative to control
[15] = species: Rattus norvegicus; assay: Displacement of [3H]flunitrazepam from rat brain central BZD at 10 uM after 60 mins by radioligand binding assay relative to control
[16] = target: Cannabinoid receptor 1 (Homo sapiens) (UniProt P21554); assay: Displacement of [3H]CP 55940 from human recombinant CB1 receptor at 10 uM after 120 mins by scintillation counting analysis relative to control
Sequence of Cannabinoid receptor 1 (Homo sapiens) (P21554 whole entry): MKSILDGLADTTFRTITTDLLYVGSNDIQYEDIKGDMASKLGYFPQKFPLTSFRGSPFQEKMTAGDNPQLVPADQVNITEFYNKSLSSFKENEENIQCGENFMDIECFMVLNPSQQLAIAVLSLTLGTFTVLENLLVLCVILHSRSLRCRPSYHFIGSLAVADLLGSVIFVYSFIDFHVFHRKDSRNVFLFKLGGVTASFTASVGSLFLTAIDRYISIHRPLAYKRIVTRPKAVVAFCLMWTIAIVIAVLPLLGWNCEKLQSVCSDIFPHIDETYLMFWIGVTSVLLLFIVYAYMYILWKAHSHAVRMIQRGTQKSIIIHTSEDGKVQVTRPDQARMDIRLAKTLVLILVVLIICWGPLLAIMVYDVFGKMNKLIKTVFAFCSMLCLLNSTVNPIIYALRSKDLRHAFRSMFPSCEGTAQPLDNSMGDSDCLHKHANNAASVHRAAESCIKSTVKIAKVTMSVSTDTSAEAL

[17] = target: Glutamate [NMDA] receptor (Homo sapiens) (UniProt Q05586+Q12879+Q13224+O15399+O60391+Q14957+Q8TCU5); assay: Binding affinity to NMDA receptor (unknown origin) at 10 uM by antgonist radioligand assay relative to control; type: protein-complex assay
[18] = target: MAO-A (amine oxidase [flavin-containing] A) (Rattus norvegicus, UniProt P21396); assay: Displacement of [3H]Ro 41-1049 from rat MAO-A at 10 uM after 120 mins by scintillation counting analysis relative to control; conditions: probe [3H]Ro 41-1049, read-out: Activity
Sequence of MAO-A (amine oxidase [flavin-containing] A) (P21396 whole entry): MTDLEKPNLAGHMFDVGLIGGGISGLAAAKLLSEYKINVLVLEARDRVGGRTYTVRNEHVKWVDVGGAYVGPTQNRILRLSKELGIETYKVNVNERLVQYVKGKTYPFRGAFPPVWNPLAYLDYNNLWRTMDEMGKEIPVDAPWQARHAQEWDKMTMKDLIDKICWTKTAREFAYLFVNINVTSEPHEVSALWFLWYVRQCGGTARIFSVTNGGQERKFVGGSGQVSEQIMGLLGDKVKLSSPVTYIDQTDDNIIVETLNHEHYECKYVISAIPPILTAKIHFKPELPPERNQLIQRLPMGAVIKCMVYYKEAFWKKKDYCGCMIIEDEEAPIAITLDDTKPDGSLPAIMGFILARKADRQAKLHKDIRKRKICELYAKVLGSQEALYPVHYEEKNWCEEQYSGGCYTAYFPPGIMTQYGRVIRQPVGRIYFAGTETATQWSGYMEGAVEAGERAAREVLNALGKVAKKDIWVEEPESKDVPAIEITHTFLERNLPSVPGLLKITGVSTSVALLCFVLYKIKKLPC

[19] = target: Muscarinic acetylcholine receptor M2 (Homo sapiens) (UniProt P08172); assay: Displacement of [3H]AF-DX 384 from human recombinant M2 receptor at 10 uM after 60 mins by scintillation counting analysis relative to control
[20] = target: Muscarinic acetylcholine receptor M3 (Homo sapiens) (UniProt P20309); assay: Displacement of [3H]4-DAMP from human recombinant M3 receptor at 10 uM after 60 mins by scintillation counting analysis relative to control
[21] = target: Neuronal acetylcholine receptor; alpha4/beta2 (Homo sapiens) (UniProt P17787+P43681); assay: Binding affinity to neuronal alpha4beta2 (unknown origin) at 10 uM by antgonist radioligand assay relative to control; type: protein-complex assay
[22] = target: Delta-type opioid receptor (Homo sapiens) (UniProt P41143); assay: Displacement of [3H]DADLE from human recombinant delta opioid receptor after 60 mins by scintillation counting analysis relative to control
[23] = target: Mu-type opioid receptor (Homo sapiens) (UniProt P35372); assay: Displacement of [3H]DAMGO from human recombinant mu opioid receptor at 10 uM after 120 mins by scintillation counting analysis relative to control
[24] = target: 5-hydroxytryptamine receptor 3A (Homo sapiens) (UniProt P46098); assay: Displacement of [3H]BRL 43694 from human recombinant 5-HT3 receptor at 10 uM after 120 mins by scintillation counting analysis relative to control
Sequence of 5-hydroxytryptamine receptor 3A (Homo sapiens) (P46098 whole entry): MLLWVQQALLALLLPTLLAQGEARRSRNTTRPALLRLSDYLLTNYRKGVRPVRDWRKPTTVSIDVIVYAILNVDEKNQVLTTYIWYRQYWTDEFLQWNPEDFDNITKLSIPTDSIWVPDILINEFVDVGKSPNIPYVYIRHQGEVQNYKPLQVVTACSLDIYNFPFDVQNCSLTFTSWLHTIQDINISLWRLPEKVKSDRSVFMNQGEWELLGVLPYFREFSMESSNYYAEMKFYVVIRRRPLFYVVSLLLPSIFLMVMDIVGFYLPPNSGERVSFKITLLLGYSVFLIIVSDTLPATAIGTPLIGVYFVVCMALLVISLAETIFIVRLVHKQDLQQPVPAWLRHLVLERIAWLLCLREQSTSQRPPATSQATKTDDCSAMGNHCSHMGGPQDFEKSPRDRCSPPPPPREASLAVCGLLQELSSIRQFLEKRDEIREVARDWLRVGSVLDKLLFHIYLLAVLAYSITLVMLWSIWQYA

[25] = target: Cav1.2 (L-type calcium channel) (Rattus norvegicus, UniProt P22002); assay: Displacement of [3H]nitrendipine from rat Cav1.2 (L-type) at 10 uM after 90 mins by scintillation counting analysis relative to control; conditions: probe [3H]nitrendipine, read-out: Activity
[26] = species: Cavia porcellus; assay: Binding affinity to guinea pig Sodium channel site 2 at 10 uM by antagonist radioligand assay relative to control; parameters: scale not given: the % may be the effect or the level left
[27] = target: Sodium-dependent serotonin transporter (Homo sapiens) (UniProt P31645); assay: Binding affinity to human serotonin transporter at 10 uM by antagonist radioligand assay relative to control; parameters: scale not given: the % may be the effect or the level left
Sequence of Sodium-dependent serotonin transporter (Homo sapiens) (P31645 whole entry, looked up): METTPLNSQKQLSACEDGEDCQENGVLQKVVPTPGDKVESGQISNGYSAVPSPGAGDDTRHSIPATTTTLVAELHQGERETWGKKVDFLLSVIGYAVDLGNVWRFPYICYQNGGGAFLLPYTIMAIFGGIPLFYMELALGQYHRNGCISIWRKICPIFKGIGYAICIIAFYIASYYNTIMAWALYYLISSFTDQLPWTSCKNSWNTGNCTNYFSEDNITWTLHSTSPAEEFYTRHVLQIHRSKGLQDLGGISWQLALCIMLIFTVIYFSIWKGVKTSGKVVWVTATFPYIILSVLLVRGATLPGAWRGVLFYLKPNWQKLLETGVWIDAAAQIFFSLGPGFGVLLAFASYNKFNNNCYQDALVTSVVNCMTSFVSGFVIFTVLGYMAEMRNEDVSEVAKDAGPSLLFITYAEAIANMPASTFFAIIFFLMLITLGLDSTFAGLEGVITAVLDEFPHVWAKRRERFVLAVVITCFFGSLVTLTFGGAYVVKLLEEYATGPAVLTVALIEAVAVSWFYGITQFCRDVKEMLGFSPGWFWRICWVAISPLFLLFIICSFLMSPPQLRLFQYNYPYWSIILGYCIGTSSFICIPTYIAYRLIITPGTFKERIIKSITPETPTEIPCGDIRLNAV

[28] = target: Prostaglandin G/H synthase 1 (Homo sapiens) (UniProt P23219); assay: Inhibition of human recombinant COX1 using arachidonic acid as substrate after 3 mins by fluorimetric analysis; parameters: scale not given: the % may be the effect or the level left
Sequence of Prostaglandin G/H synthase 1 (Homo sapiens) (P23219 whole entry): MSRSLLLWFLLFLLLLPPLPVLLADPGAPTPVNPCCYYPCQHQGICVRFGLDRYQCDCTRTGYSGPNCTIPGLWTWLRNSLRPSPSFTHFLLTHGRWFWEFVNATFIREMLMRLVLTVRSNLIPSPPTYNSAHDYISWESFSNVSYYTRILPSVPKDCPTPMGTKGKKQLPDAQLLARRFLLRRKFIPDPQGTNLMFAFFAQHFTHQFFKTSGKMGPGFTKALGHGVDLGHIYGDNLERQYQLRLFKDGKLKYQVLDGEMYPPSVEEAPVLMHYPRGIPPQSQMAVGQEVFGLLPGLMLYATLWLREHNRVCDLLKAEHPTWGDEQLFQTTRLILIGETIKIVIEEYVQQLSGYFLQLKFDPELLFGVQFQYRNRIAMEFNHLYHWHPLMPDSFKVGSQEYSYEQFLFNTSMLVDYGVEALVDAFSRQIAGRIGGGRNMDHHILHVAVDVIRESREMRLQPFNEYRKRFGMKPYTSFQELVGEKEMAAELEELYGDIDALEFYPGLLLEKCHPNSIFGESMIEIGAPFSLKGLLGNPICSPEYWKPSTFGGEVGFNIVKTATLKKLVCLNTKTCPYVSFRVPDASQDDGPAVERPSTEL

[29] = target: 3',5'-cyclic-AMP phosphodiesterase 4D (Homo sapiens) (UniProt Q08499); assay: Displacement of [3H]cAMP from human recombinant PDE4D2 at 10 uM after 20 mins by scintillation counting analysis relative to control
Sequence of 3',5'-cyclic-AMP phosphodiesterase 4D (Homo sapiens) (Q08499 whole entry): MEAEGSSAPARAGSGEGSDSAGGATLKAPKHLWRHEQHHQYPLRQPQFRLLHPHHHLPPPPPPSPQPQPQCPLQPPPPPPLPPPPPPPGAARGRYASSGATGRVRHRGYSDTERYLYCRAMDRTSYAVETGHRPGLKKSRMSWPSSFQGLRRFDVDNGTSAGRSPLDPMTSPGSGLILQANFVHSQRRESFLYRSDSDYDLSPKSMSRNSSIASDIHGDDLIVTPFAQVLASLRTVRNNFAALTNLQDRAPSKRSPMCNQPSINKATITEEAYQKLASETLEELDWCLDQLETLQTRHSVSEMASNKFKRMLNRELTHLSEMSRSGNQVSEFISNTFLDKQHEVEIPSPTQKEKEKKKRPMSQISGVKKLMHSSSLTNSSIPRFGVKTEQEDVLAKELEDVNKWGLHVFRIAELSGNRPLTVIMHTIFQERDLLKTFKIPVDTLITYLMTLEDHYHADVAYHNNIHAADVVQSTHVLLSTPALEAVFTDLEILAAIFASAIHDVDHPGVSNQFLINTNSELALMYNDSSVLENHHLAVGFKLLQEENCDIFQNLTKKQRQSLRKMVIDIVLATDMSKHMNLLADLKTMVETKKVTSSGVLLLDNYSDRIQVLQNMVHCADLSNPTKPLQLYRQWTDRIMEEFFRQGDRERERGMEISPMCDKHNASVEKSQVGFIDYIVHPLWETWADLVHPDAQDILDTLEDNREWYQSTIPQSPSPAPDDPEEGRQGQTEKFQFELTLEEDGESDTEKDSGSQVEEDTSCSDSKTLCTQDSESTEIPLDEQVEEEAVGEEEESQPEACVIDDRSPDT

[30] = target: Tyrosine-protein kinase Lck (Homo sapiens) (UniProt P06239); assay: Inhibition of human recombinant LCK using Ulight-Poly GAT[EAY(1:1:1)]n as substrate after 10 mins relative to control; parameters: scale not given: the % may be the effect or the level left
Sequence of Tyrosine-protein kinase Lck (Homo sapiens) (P06239 2-509 limits assumed): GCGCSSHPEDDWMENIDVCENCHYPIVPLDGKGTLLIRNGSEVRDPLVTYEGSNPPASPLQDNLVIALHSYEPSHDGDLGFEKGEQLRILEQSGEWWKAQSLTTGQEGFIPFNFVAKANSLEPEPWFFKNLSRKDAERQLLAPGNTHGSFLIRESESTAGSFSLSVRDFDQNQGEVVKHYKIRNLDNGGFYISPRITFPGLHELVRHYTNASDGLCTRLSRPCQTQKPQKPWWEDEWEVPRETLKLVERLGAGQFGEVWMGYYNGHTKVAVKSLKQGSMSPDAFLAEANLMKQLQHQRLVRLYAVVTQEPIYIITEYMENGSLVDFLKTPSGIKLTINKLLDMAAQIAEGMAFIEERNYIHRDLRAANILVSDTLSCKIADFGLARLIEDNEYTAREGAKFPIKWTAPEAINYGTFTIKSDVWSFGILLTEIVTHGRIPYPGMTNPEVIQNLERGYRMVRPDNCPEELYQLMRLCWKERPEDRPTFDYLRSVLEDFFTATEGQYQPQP

[31] = target: Inhibitor of nuclear factor kappa-B kinase subunit epsilon (Homo sapiens) (UniProt Q14164); assay: Inhibition of human recombinant IKKepsilon using Ulight-FLGFTYVAP as substrate after 90 mins relative to control; parameters: scale not given: the % may be the effect or the level left
Sequence of Inhibitor of nuclear factor kappa-B kinase subunit epsilon (Homo sapiens) (Q14164 whole entry): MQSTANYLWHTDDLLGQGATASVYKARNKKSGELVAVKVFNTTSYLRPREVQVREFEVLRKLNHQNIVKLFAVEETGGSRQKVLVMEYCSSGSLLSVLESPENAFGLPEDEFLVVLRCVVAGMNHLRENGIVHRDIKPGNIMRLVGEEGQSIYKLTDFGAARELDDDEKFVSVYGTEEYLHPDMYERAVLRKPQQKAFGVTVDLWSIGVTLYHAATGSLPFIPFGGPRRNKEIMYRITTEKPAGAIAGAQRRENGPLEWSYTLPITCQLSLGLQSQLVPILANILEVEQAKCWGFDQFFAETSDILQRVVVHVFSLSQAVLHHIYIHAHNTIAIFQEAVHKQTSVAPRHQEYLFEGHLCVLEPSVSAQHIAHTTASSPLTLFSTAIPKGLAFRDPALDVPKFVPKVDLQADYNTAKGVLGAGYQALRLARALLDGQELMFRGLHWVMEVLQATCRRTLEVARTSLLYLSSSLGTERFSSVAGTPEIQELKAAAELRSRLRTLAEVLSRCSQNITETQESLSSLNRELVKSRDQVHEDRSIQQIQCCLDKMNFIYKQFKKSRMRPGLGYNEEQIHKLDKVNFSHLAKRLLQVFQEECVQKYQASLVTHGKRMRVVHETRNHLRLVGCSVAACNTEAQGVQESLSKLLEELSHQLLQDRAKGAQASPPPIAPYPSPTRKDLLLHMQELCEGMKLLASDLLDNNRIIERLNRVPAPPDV

[32] = tested on: Mus musculus; assay: Hepatotoxicity in mouse at 1 to 50 mg/kg, ip dosed daily for 1 month by histological analysis; type: toxicity, organism-based; conditions: in vivo
[33] = tested on: Mus musculus; assay: Renal toxicity in mouse at 1 to 50 mg/kg, ip dosed daily for 1 month by histological analysis; type: organism-based; conditions: in vivo

In the case of `Cc1cc(/N=N/c2ccc(S(=O)(=O)NC3CCCC3)cc2)c(N)cc1O`, the half-life [1] is reported as 49.8 min, the AUC(0-t) [2] is reported as 11400 ng·h/mL and the Activity [3] is reported as “Active”. The Activity [4] was “Active”, the Activity [5] was “Non-Toxic” and the Activity [6] was “Non-Toxic”. For the same compound, the Activity [7] was “Non-Toxic”, the Activity [8] was “Non-Toxic” and the Activity [9] was “Non-Toxic”. For the same compound, the Activity [10] was “Non-Toxic”, the Activity [11] was “Non-Toxic” and the Activity [12] was 17.2%. For the same compound, the Activity [13] was 3%, the Activity [14] was -2.4% and the Activity [15] was 8.3%. It also gave an Activity [16] of 24.7%, an Activity [17] of 17% and an inhibition at 2 h, 10 µM [18] of 49.8%. For the same compound, the Activity [19] was 21.6%, the Activity [20] was 4.8% and the Activity [21] was -2.9%. The Activity [22] was -2.7%, the Activity [23] was 17.4% and the Activity [24] was -12.9%. For the same compound, the inhibition at […], 10 µM [25] was 42%, the Activity [26] was 27.7% and the Activity [27] was 15%. The Activity [28] was 28.2 to 41.6%, the Activity [29] was 39.4% and the Activity [30] was -20.6%. The Activity [31] was -26.2%, the Activity [32] was “Non-Toxic” and the Activity [33] was “Non-Toxic”.
